A selection: hits, their analogues and other compounds. The true share with any hit is near 2.9%.
SF-1 act: activators of human SF-1, primary screen, cell-based, CHO-K1, Gal4-SF-1 LBD, luciferase luminescence | CHO-K1 Gal4-SF-1 LBD luciferase reporter; % increase over DMSO SF-1-specific signal | activation, % at 10 µM | 65,000 tested, 1.9% active;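 active = activation above the mean activation of all tested compounds plus 3 SD, cut at about 50% in these data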
Target sequence (Q13285 whole entry, looked up, the tested form may be a part): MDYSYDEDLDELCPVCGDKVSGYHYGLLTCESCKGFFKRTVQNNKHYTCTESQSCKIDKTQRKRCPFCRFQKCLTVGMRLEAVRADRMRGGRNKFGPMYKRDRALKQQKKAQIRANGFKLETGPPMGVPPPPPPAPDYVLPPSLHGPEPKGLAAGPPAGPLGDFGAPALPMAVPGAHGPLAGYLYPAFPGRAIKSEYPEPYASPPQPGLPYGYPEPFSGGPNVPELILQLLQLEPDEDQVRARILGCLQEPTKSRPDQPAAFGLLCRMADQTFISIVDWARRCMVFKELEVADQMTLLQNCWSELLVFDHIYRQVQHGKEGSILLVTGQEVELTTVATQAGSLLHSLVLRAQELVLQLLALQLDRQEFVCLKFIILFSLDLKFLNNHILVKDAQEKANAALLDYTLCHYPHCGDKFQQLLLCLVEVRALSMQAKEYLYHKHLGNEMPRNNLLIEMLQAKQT
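Material: Gal4–SF-1 LBD one-hybrid luciferase reporter in CHO-K1 cells | Amount: 4,000 cells per well | Compound dosing: 10 µM single point, 1% DMSO | Schedule: 20 h compound treatment, 37 °C | Measured by: SteadyLite luciferase luminescence | Evaluation: Percent activation versus DMSO | Control set: DMSO-treated SF-1-transfected cells as negative, DMSO-treated mock-transfected cells lacking SF-1 as background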
Jurkat viability: cytotoxicity toward Jurkat T cells, primary screen, cytotoxicity control, cell-based, Jurkat E6.1, 60K MLSMR library; Jurkat E6.1 viability, ATP luminescence, 48 h; inhibition, % at 4 µM; 56,000 tested, 1.2% active;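 active = inhibition above the mean inhibition of all tested compounds plus 3 SD, cut at about 28% in these data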
MT1-MMP txn act: MT1-MMP promoter reporter activation – cell-based, luciferase luminescence, primary screen; HT1080 MT1-MMP promoter luciferase reporter, overnight; hits give high values; activation factor at 10 µM; 86,000 tested, 0.16% active; AID 750, 2007;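 active = activation factor of at least 2 for MT1-MMP transcription at 10 µM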
HEK293 NFkB inh: inhibitors of PMA/ionomycin-induced NF-kB reporter, primary screen, antigen receptor NF-kB inhibitor project, cell-based, HEK-293 luciferase reporter, luminescence; HEK-293 NF-kB luciferase reporter; inhibition, % at 3 µM; 62,000 tested, 0.21% active; AID 465, 2006;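 active = inhibition above the mean of all tested compounds plus 3 SD, cut at about 40% in these data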
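System: NF-kB luciferase reporter HEK-293 cells | Replication: Single test | Control set: DMSO vs reference inhibitor | Evaluation: % inhibition | Schedule: 1 h pretreatment, 16 h stimulation, 37 °C | Probe or stimulus: PMA with ionomycin | Compound dosing: One dose, 3 µM | Detection: Luciferase luminescence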
RORa activator: activators of orphan receptor RORA, primary screen, cell-based, luminescence. activation, % at 10 µM. Nuclear receptor ROR-alpha (Homo sapiens), P35398. CHO-K1 Gal4-RORA LBD luciferase reporter; percent increase over mock-subtracted basal signal. AID 560, 2006. 65,000 tested, 1.5% active;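 active = activation above the mean of all tested compounds plus 3 SD, cut at about 49% in these data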
A number is an active result.

How did O=C(Nc1ccc(Cl)cc1)N(Cc1cccnc1)Cc1ccco1 do in these assays?
SF-1 act: inactive; Jurkat viability: inactive; MT1-MMP txn act: inactive; HEK293 NFkB inh: inactive; RORa activator: inactive

How did COc1cccc(-c2nn(C)c3sc(C(=O)Nc4ccc5c(c4)OCCO5)cc23)c1 do in these assays?
SF-1 act: 80; Jurkat viability: inactive; MT1-MMP txn act: inactive; HEK293 NFkB inh: inactive; RORa activator: 56

What do the screens show for `O=C(NCCN1CCOCC1)c1cc2ccccc2o1`?
SF-1 act: inactive; HEK293 NFkB inh: inactive; RORa activator: inactive

How did Cc1ccc(C2C(/C=C3/SC(=S)NC3=O)=C(c3cccs3)Oc3ccccc32)cc1 (centres undefined) do in these assays?
MT1-MMP txn act: inactive

Results for O=C(Nc1nc2c(s1)CCCC2)c1cc2n(n1)C(C(F)(F)F)CC(C1CC1)N2 (centres undefined) ?
SF-1 act: 56; Jurkat viability: inactive; MT1-MMP txn act: inactive; HEK293 NFkB inh: inactive; RORa activator: 118

What do the screens show for `NC(=O)C1CCCN(S(=O)(=O)c2ccc(Br)cc2)C1` (centres undefined)?
SF-1 act: inactive; Jurkat viability: inactive; MT1-MMP txn act: inactive; HEK293 NFkB inh: inactive; RORa activator: inactive

What do the screens show for `O=C(c1cc(-c2cccc(O)c2)on1)N1CCOCC1`?
SF-1 act: inactive; Jurkat viability: inactive; MT1-MMP txn act: inactive; HEK293 NFkB inh: inactive; RORa activator: inactive

Results for COCCNC(=O)c1cc(-c2ccccc2OC)on1 ?
SF-1 act: 71; Jurkat viability: inactive; MT1-MMP txn act: inactive; HEK293 NFkB inh: inactive; RORa activator: 52

How did Nc1nc(SCC(=O)C23CC4CC(CC(C4)C2)C3)n[nH]1 do in these assays?
SF-1 act: inactive; Jurkat viability: inactive; MT1-MMP txn act: inactive; HEK293 NFkB inh: inactive; RORa activator: inactive

Results for CN(C)c1nc(N)nc(-c2nc3ccccc3s2)n1 ?
SF-1 act: 54.4; Jurkat viability: inactive; MT1-MMP txn act: inactive; HEK293 NFkB inh: inactive; RORa activator: inactive

Results for COC(=O)c1ccc(NC(=O)Cc2ccccc2)cc1 ?
SF-1 act: 71.4; Jurkat viability: inactive; MT1-MMP txn act: inactive; HEK293 NFkB inh: inactive; RORa activator: inactive

How did C[C@]1(C(=O)NCC2CC2)C=C[C@@H](Cc2ccccc2)N1C(=O)c1ccccc1 do in these assays?
MT1-MMP txn act: inactive

What do the screens show for `Cc1nc(NC(=O)c2cc3c(s2)CCCCC3)sc1C(=O)N(C)C`?
SF-1 act: 60; Jurkat viability: inactive; MT1-MMP txn act: inactive; HEK293 NFkB inh: inactive; RORa activator: inactive

How did COc1ccccc1CN(Cc1cc2c(C)ccc(C)c2[nH]c1=O)Cc1nnnn1Cc1ccco1 do in these assays?
SF-1 act: inactive; Jurkat viability: inactive; MT1-MMP txn act: inactive; HEK293 NFkB inh: inactive; RORa activator: inactive

How did O=C(Nc1ccc(CN2CCOCC2)cc1)c1cc2ccccc2o1 do in these assays?
SF-1 act: 85.6; Jurkat viability: inactive; MT1-MMP txn act: inactive; HEK293 NFkB inh: inactive; RORa activator: inactive

What do the screens show for `COc1ccccc1-c1cc(C(=O)NCc2cccs2)no1`?
SF-1 act: inactive; Jurkat viability: inactive; MT1-MMP txn act: inactive; HEK293 NFkB inh: inactive; RORa activator: inactive

How did O=C1c2ccccc2CCC12N=NCC2c1ccccc1 (centres undefined) do in these assays?
MT1-MMP txn act: inactive

Results for CCC(C)Nc1nc2c(c(=O)n(C)c(=O)n2C)n1Cc1ccc(Cl)cc1 (centres undefined) ?
SF-1 act: inactive; Jurkat viability: inactive; MT1-MMP txn act: inactive; HEK293 NFkB inh: inactive; RORa activator: inactive

Results for COC(=O)c1cccc(C23CC4(C2)[C@H](CN(C)[C@@H]4c2ccccc2)C3c2ccc(Cl)nc2)c1 (some centres undefined) ?
MT1-MMP txn act: inactive

How did Cc1ccc(OCC(=O)N2CCCCC2)c(Br)c1 do in these assays?
SF-1 act: 57; Jurkat viability: inactive; MT1-MMP txn act: inactive; HEK293 NFkB inh: inactive; RORa activator: 54

How did O=C(CN1CCOCC1)Nc1ccc(-c2nc3ccccc3[nH]2)cc1 do in these assays?
SF-1 act: 52.2; Jurkat viability: inactive; HEK293 NFkB inh: inactive; RORa activator: inactive

Results for O=C(Cc1ccccc1)Nc1ccc(CN2CCOCC2)cc1 ?
SF-1 act: inactive; Jurkat viability: inactive; MT1-MMP txn act: inactive; HEK293 NFkB inh: inactive; RORa activator: 55.8

Results for c1ccc(N2CCN(c3nc4cc5c(cc4s3)OCCO5)CC2)cc1 ?
SF-1 act: 61; Jurkat viability: inactive; MT1-MMP txn act: inactive; HEK293 NFkB inh: inactive; RORa activator: 77

Results for N#Cc1ccsc1NC(=O)COc1ccc(-c2nnco2)cc1 ?
SF-1 act: inactive; Jurkat viability: inactive; MT1-MMP txn act: inactive; HEK293 NFkB inh: inactive; RORa activator: inactive

Results for COc1ccccc1-c1cc(C(=O)NC(C)c2ccccc2)no1 (centres undefined) ?
SF-1 act: inactive; Jurkat viability: inactive; MT1-MMP txn act: inactive; HEK293 NFkB inh: inactive; RORa activator: inactive

How did Clc1ccccc1OCc1nnc(-c2ccccc2Br)o1 do in these assays?
SF-1 act: 94; Jurkat viability: inactive; MT1-MMP txn act: inactive; HEK293 NFkB inh: inactive; RORa activator: 83

What do the screens show for `Cc1ccc(C(=O)c2coc3ccc(O)c(Cl)c23)cc1`?
MT1-MMP txn act: inactive

How did CCOC(=O)c1[nH]c2ccc(C)cc2c1N do in these assays?
SF-1 act: 72.7; MT1-MMP txn act: inactive; RORa activator: inactive

What do the screens show for `Cc1ccc2c(CC(=O)N3CCc4ccccc43)coc2c1`?
SF-1 act: 87; Jurkat viability: inactive; MT1-MMP txn act: inactive; HEK293 NFkB inh: inactive; RORa activator: inactive

What do the screens show for `O=C(Nn1cnc2ccccc2c1=O)c1ccccc1Cl`?
SF-1 act: 65; Jurkat viability: inactive; MT1-MMP txn act: inactive; HEK293 NFkB inh: inactive; RORa activator: inactive

How did Cc1nc2ccccc2c(=O)n1NC(=O)c1ccccc1Cl do in these assays?
SF-1 act: inactive; Jurkat viability: inactive; MT1-MMP txn act: inactive; HEK293 NFkB inh: inactive; RORa activator: inactive

How did CCCCOc1ccc(C(=O)Nc2cccc(C)n2)cc1 do in these assays?
SF-1 act: 59; Jurkat viability: inactive; MT1-MMP txn act: inactive; HEK293 NFkB inh: inactive; RORa activator: 55

How did O=C(O)c1ccc(N2CCCCC2)cc1 do in these assays?
SF-1 act: inactive; Jurkat viability: inactive; MT1-MMP txn act: inactive; HEK293 NFkB inh: inactive; RORa activator: inactive

How did CCOC(=O)C(C(C)=O)c1c(Br)c(O)c(O)c2c(C(=O)c3ccc(C)cc3)coc12 (centres undefined) do in these assays?
SF-1 act: inactive; Jurkat viability: 60.9; MT1-MMP txn act: inactive; HEK293 NFkB inh: 47.2; RORa activator: inactive
